In the RNAGym collection of RNA variant scans (doi:10.1126/science.aae0568):
Fewer inactive variants are shown than the library holds.

B1: tRNA (parent)
chain: GUUCCGUUGGCGUAAUGGUAACGCGUCUCCCUCCUAAGGAGAAGACUGCGGGUUCGAGUCCCGUACGGAACG

Variants of: B1
Assay: yeast fitness relative to wild type (ratio to wild type); higher = fitter; tRNA-Arg(CCU), competitive growth, 37 C, YPD
How it was run: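 Start and end populations of a pooled competition were compared by 100-nucleotide paired-end sequencing of gene amplicons. The Saccharomyces cerevisiae strains carried tRNA-Arg(CCU) gene variants at the native genomic locus, synthesised with a 3% per-site mutation rate at 69 sites, and competed in YPD at 37°C for 24 hours in six parallel replicates. Darwinian fitness relative to wild type was based on the change in genotype frequencies. Genotypes required ≥ 100 starting reads, and estimates < 0.5 were set to 0.5.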

Row | Variant | yeast fitness
1 | GUUCCGUUGGCGUAAUGGUAACGCGUCUCCCUCCUAAGGAGAAGCCAGCGGGUUCGAGUCCCGUAUGGAACG | 0.595
2 | GUUCCGUUGGCGUAGUGGUAACGCGUCUCCCUCCUAAGGAGAAGACUGCGGGUUAGAGUCCCGUACGGAACG | 0.727
3 | GAUCCGUUGGGGUAAUGGUAACGCGUCUCCCUCGUAAGGAGAAGACUGCGGGUUCGAGUCCCGGACGGAACG | ≤ 0.5
4 | GUUCCGUUGGCGUAAUGGUAACGCGUCUCCGUCCUAAUGAGAAGACUGCGGGUUCGAGUCCCGUACGGAACG | 0.804
5 | GUUCCGUUGGCGUAAUGGUAACGCGCCUCUCUCCUAAGGAGAAGACAGCGGGUUCGAGUCCCGUACGGAACG | 0.749
6 | GUUCCGUUGGCGUAAUGGUAACGAGUCUCCGUCCUAAGGAGAAGACUGCGGGUUCGAGUCCAGUACGGAACG | 0.594
7 | GUCCCGUUGGCGUAAUGGUAUCGCGUCUCCCUCCUAGGGAGAAAACUGCGGGUUCGAGUCCCAUACGGAACG | ≤ 0.5
8 | GUUCCGUUAGCGUAAUGGUAACGCGUCUUCCUCCUAAGGAGAAGACAGCGGGUUCGAGUCCCGUUCGGAACG | ≤ 0.5
9 | GUUCCGUUGGCGUAAUGGUAACACGUCUCCCUCCUAAGGAGAAGACUGCGGGUUCGAGUCCCGUACGGAUCG | 0.854
10 | GUUCCGUUGGCGUAAUGGUAACGCGUCUCCAUCCUAAGGAGAAGAUUGCGGGUUCGAGUCCCGUACUGAACG | 0.684
11 | GUUUGGUUGGCGUAAUGCUAACGCGUCUCCCUCUUAAGGAGAAGACUGCGGGUUCGAGUCCCGUACGGCACG | ≤ 0.5
12 | GUUCCGUUGGCGUAAGGGUAACGCGUCUUCCUCCUAAGGAGAAGACUGCGGGUUGGAGUCCCGUACGGAACG | ≤ 0.5
13 | GUUCCGUUGGCGUAGUGGUAACGCGUCUCCCUCCUAAGGAAAUGACUGCCGGUUCGAGUCCCGUACGGAACG | ≤ 0.5
14 | GUUCCGUUGGCGUAGUGGUAACGCGUCUCCCUCCUAAGGAGAAGACUGCGGGUUCGAGUCCGGUAUGGAACG | 0.535
15 | GUUCCGUUGGCGUAAUGGUAACGCGUCUCCCUCCUAAGGAGAAGACUGCGGGUUCGAGUCGGGUACGGACCG | 0.512
16 | GCCCCGUUGGCGUAAUGGUAACGCGUCUCCCUCUUAAGGAGAAGACUGCGGGUUCGAGUCCCAUACGGAACG | ≤ 0.5
17 | GUUCCGUUGGCGUAAUGGUAACGCGUCCCCCUCCAAAGGAGAAGACUGCGGGUUCGAGUCCCGUACGGAACG | 0.578
18 | GUUCCGUCGGCGUAAUGGUUUCGCGGCUCCAUCCUAAGGAGAAGACUGCGGGAUCGAGUCCCGUACGGCACG | ≤ 0.5
19 | GUUCCGUUGGCGUAAUGGUAACGCGCCUCCCUCCUAAGGAGAAGCCUGCGGGUUCGAGUCCCGUACGGAACG | 0.857
20 | GUUCCGUUGGCGUAAUGGUAACGGGUCUCACUCCUAAGGAGAACACCGCGGGUUCGAGUCCCGUACGGAACG | 0.567
21 | GUUCCGUUGGCGUUAUGGUAACGCGUCUCUCUCCUAAGGAGAAGACUGCGGGUUCGAGUACCGUAUGGAACG | 0.618
22 | GUUAAGUUGGCGUAAUGGUUACGCGUCUCCUUCCUAAGGAGAAGACUGUGGGUUCGAGUCCCGUACGGAACG | ≤ 0.5
23 | GUUCCAUUGGCGUAAUGGUAACGCGUCUCCCUCCUAAGGAGAAGACUGCAGGUUCGAGUCCCGUAAGGAACG | ≤ 0.5
24 | GCUCCGUUGGCGUAAAGGUAACGCGUCUCCCUCCUAAGGAGAAGACUGUGGGUUCGAGUCCCGUCCGGCACG | ≤ 0.5
25 | GUUCCGUUGGCGUAAUGGUAGCGCGUCUCCCCCCUAAGGAGAAGACUGCGCGUUCGAGUCACGUACGGAACG | 0.508

Row | Variant | yeast fitness
26 | GUUCCGUUAGCGUAAUGGUAACGCGUCUCCCUCGUAAGGAGAAGACUGCGGGUUCGAGUCCCGUAUGGAACG | ≤ 0.5
27 | GUUCCGUUGGCGUAAUGGUAACGGCUCUCGCCCCUAAGGAGAAGACUGCGGGUUCGAAUUCCGUACGGAACG | ≤ 0.5
28 | GUUCCGUUGGCGUAAUGGUAACGCGUCUCCCUCCUAAGGGGAAGACUGCGGGUUCGAGUCCUGUAGGGCACG | ≤ 0.5
29 | GUUCCGUUGGUGUAAUGGUAAAGCGUCUGCCUUCUAAGGAGAAGACUGCGGGUUCGUGUCCCGUACGGAUCG | ≤ 0.5
30 | GUUCCGUUGGCGUAAUGGUAACGCGUCUCCCACCUAAGGAGAAGACUGCGGGUUCGAGUCCCUAUCGGAACG | 0.634
31 | GUUGCAUUGGCGUAAUGGUAACACGUCUCCCUCCUAAGGAGAGGACUCCGGGUUCGAGUCCCGUACGGAACG | ≤ 0.5
32 | GUUCCGUUGGUGUAACGGUAACGCGUCUCCCUACUAAGGAGAAGACUGCGGGCUCGAGUCCCGUAGUGAACG | ≤ 0.5
33 | GUUCCGUUGGCGUAUUGGUAACGCGUGGCCCUCCUAAGGAGAAGACUGCGGGUUCGAGUCCCGUACCGAACG | ≤ 0.5
34 | GUUCCGUUGGCGUAAUGGUAACGCGUCUCCCUCCUAAGGAGAGGACUGCGGGGUACGAGUCCGUCCGGAACG | ≤ 0.5
35 | GUUCCGCUGGCGUAAUGGUCACGCGUCUCCCUCCUAAGGAGAAGACUGCGGGUUCGAGUCCCGUACGGAACG | 0.844
36 | GUUCGGUUGGCGUAAUGGUAACGCGUCUCCCUCCUAAGGAGAAAACUGCGGGUUCGAGUCCCGUACGGUACG | 0.646
37 | GUUCCGUUGGCGUAAUGGUAACGCGUCUCUCUCCUAAGGAGAAGACUGCGGGUACGAGUCCCGUACGCAACG | ≤ 0.5
38 | GUUCCGUUGGCGUAAUGGUAACGCGUCUCCCUCCUAAGGUGAACACUGCGGGUUCGAGUCCCGUACGGAACG | 0.954
39 | GUUCCGAUCGCGUAAUGGUAACGCGUCUCCCUCCUAAGGAGAAGACUGCGGGUUCGAGUCCCGUACGGAACG | 0.674
40 | GUUACGUUGGCGUAAUGGUAACGCGUCUCCCCCCUAAGGAGCAGACUGCGGGUUCGAGUCCCGUACGGAACG | 0.578
41 | GUUCCGUUGGCGUUAUGGUAACGCAUCUCCCUCCUAAGGAGAAGACUGCGGGUUCGAGUCUCGUACGGAACG | 0.649
42 | GUUCCGUUGGCGUAAUGGUAACGCAUCUCCCUCCUAAGGAGACGACUGCGGGUUCGAGUCCCCUACAGAACG | ≤ 0.5
43 | GUUCCGUUGGCGUAAUGGUAACCCGUAUCCCUCCUAAGGAGAAGACUGCGGGUUCGUGUCCCGUACGGAACG | ≤ 0.5
44 | GUUCCGUUGACGUAAUGGUAACGCGUCUCCCUUCUAAGGAGAACGCUGCGGGUUCGAGUCCCGUACGGAACG | ≤ 0.5
45 | GUUCCGUUGGCGUAAUGGUAACGCGUAUCCCUCCAAAGGAGAAGACUGCGGGUUCGAGUCCCGUACGGAACG | 0.662
46 | GUUCCGUUGGCGUAAUGGUAACGCGUCUCCCUCCUAAGGAGAAGAUUGCGGGUUCGUGUCCCGUACGGAACG | 1
47 | GUUCCGUUGGCGUAAUGGUAACACGUCUCCCUCCUAAGGAGAAGACUGCGGGCUCGAGUCCCGUAAGGAACG | ≤ 0.5
48 | GUUCCGUUGGCGUAAUGGUAACGCGUUUCCCUCCUAAGGAGAAGUCUGCGGGUUCGAGUCCCGUACGGAACG | 1.02
49 | GUUUCGUUGGCGUAAUGGUAACGCGUCCUCCUCCUAAGGAGAAGACUGCGGGUUCGAGUCCCCUUCGGAACG | ≤ 0.5
50 | GUUCCGUUGGCGUAAUGGUAACGCGUCUCCCUCCUAAGGAGACGACUGGGGGUUCGAGUCACGUACGGAACG | 0.702

Row | Variant | yeast fitness
51 | GUUCCGUUGGGGUAAUGGUAACGCGUCUCCCUCCUAAGGAGAAGACUGUGGGUUCGAGUCCCGUACGUAACG | ≤ 0.5
52 | GUUCCGUUGGCGUAAUGGUAACGCGCCUCCCUCCUAAGGAGAAGACUGGGGGUUCGAGUCCCGUACGGAACG | 0.842
53 | GUUCCGUUGGCGUAAUGGUAACGCGUCUCCCUUCUAAGGAGAAGACAGCGGGUUCGAGUCCCAUACGGAACG | ≤ 0.5
54 | GUUCCGUUGGCGUAAUGGUACCGCGUGUCCCUCCUAAGGAGAAGACUGCGGGUUCGAGUCCCGUACGGAACG | 0.537
55 | GUUCCGUUGGCGUAAUGGUAACGCGUCUCCUUGCUAAGGAGAAGACUGCGGGUUCGAGUCCCGUACGGAACG | 0.785
56 | GUUCCGAUGGCGUAAUCGUAACGCGUCUCCCUCCUAAGGAGAAGACUGCGAGUUCGAGUCCCGUACGGAACG | ≤ 0.5
57 | GUUCCGUUGGCGUAAUGGUAACGCGUCUCCUUCCUAUGGAGAAGACUGCGGGUACGAGUCCCGUACGGAACG | 0.514
58 | GUUCCGUUGGCGUAAUGGUAACGCGUCUCCCUCCUAAGGAGCAGACUGCGGGUUCGAGUCCCGUACGGAACG | 0.967
59 | GUUCCGUUGGCGUAACGGUAACGCGUCUCCCUCCUAAGGAGAAGACUGCGGGUUAGAGUCCCGUACGGAACG | 0.664
60 | GUUCAGUUGGCGUAAUCGUAACGCAUCUCCCUCCUAAGGAGAAGACUGCGGGUUCGAGCCCCGUACGGAACG | ≤ 0.5
61 | GUUCCGUUGGCGUAAUGGUAACGCGUCUCGCUCCUAAGGAGAAGACUGGGGGUUCGAGUCCCGUACGGAACG | 0.635
62 | GUCCCGUUGGCGUAAUGGUAACGCGUUUCCCUCCUAAGGAGAAGACUGCGGGUUCGAGUCCUGUACGGAACG | 0.617
63 | GUUCCAUUGGCGUAAAGGUAACGCGUCUCCCUCCUCGGGAGAAGACUGCGGGUUCCAGUCCCGUACGGAACG | ≤ 0.5
64 | GUUCUCUUGGAGUAAUGGUAACGCGUCUCCGUCCUCAGGAGAAGACUGCGGGUUCGAGUCCCGUACGGAACG | ≤ 0.5
65 | GUUCCGUUGGCGUCAUGGUAACGCGUCUCCCUCUUAGGGAGAAGACUGCGGGUUCGAGUCCCGUACGGAACG | 0.507
66 | GUUCCGUUGGCGUAAUGGUAACACGUGUCCCUCAUAAGGAGAAGCCUGCGGGUUCGAGUCCCGGACGGAACG | ≤ 0.5
67 | GUUCCGUCGACGUAAUGGUAACGCGUCUCCCUCCAAAGGAGAAGACUGCGGGUUCGAGUCCCGUACGGAACG | ≤ 0.5
68 | GUUCCGCUGGCGUAAUGGUAACGCGUCUCCCUCCUAAGGAGAAGAAUGCGAGAUCGAGUCCAGUACGAAACG | 0.579
69 | GUUCCGUUGGCGUAAUGGUAACGCCUCUUCCUCCUAAGGAGAAGACUGCGGGUUCGAGUCCCGUACGGAACG | 0.688
70 | GUUCCGCUGGCGUAAUGGUAACGCGUCUGCCUCCUAAGGAGAAGCCUGCGGGUUCGAGUCCGGUCCGGAACG | ≤ 0.5
71 | GUUCCGUUGGCGUAAUGGUAACGGGUCUCCCUCCUAAGGAGAAGGCUGCGGGUUCGAGUCCCGUACGGAACG | 0.637
72 | GUUCCGUUGGCGUAAUGGUAACGUGUCUCCCUCCUAAGGAGAAGACUGCGGGUUCGAGUCCAGUACGGCACG | 0.524
73 | GUUCCGUUGGCGUAAUGGUAACGCGUCCCCCUCCUAAGGGGAAGCCUGCGGGUUCGAGUCCCGUACGGAUCG | 0.911
74 | GUUCCGUUGGCGCAAUGGUAACGCGUCUCCCUCGUAAGGUGAAGCCUGCGGGUUCGCGUCUCGUACGGAACG | ≤ 0.5
75 | GUUCCGUUGGCGUAAUGGUAACGCGUCUCCCUCCUAAGGAGAAGACUGAGGGUUCGAGUCUCGUACGGAACG | 0.607
